Data from ChEMBL document CHEMBL3046382, “Synthesis and insecticidal activities and SAR studies of novel benzoheterocyclic diacylhydrazine derivatives” (2009).
In brackets after ≈: the same amount, converted by molar mass.

Columns and labels:
Format in all cases: functional
Mythimna separata [1] = assay: Stomach toxicity in fourth-instar Mythimna separata (Oriental armyworm) larvae in compound treated corn leaves assessed as mortality at 2.5 mg/kg measured after 4 days; details: 96 h
Mythimna separata [2] = assay: Stomach toxicity in fourth-instar Mythimna separata (Oriental armyworm) larvae in compound treated corn leaves assessed as mortality at 5 mg/kg measured after 4 days; details: 96 h
Culicidae [3] = assay: Toxicity against fourth-instar larvae of Culex pipiens pallens assessed as mortality at 1 mg/kg measured after 7 to 10 days
In short: (§1)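 For each concentration, 1 mL of dilution was added to 99 mL water and 20 fourth-instar larvae introduced. Percentage mortality assessed 7–10 days after treatment.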

Culicidae [4] = assay: Toxicity against fourth-instar larvae of Culex pipiens pallens assessed as mortality at 0.5 mg/kg measured after 7 to 10 days; in short: as §1
Mythimna separata [5] = assay: Stomach toxicity in fourth-instar Mythimna separata (Oriental armyworm) larvae in compound treated corn leaves assessed as mortality at 25 mg/kg measured after 4 days; details: 96 h
Mythimna separata [6] = assay: Stomach toxicity in fourth-instar Mythimna separata (Oriental armyworm) larvae in compound treated corn leaves assessed as mortality at 100 mg/kg measured after 4 days; details: 96 h
Mythimna separata [7] = assay: Stomach toxicity in fourth-instar Mythimna separata (Oriental armyworm) larvae in compound treated corn leaves assessed as mortality at 10 mg/kg measured after 4 days; details: 96 h
Mythimna separata [8] = assay: Stomach toxicity in fourth-instar Mythimna separata(Oriental armyworm) larvae in compound treated corn leaves assessed as mortality at 200 mg/kg measured after 4 days; details: 96 h
Culicidae [9] = assay: Toxicity against fourth-instar larvae of Culex pipiens pallens assessed as mortality at 2 mg/kg measured after 7 to 10 days; in short: as §1
Mythimna separata [10] = assay: Stomach toxicity in fourth-instar Mythimna separata (Oriental armyworm) larvae in compound treated corn leaves assessed as mortality at 50 mg/kg measured after 4 days; details: 96 h
Spodoptera exigua [11] = assay: Contact toxicity in fourth-instar Spodoptera exigua assessed as mortality by topical application measured after 72 hr; details: read-out: LD50 (the source's name)
In short: (§2)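 Topical application to fourth-instar larvae: 1.0 μL of acetone dilution at various concentrations placed on the thoracic tergite by automatic microapplicator. Larvae then returned to standard rearing. Acetone-only control, each treatment three times. Mortality calculated at 48 and 72 h and LC50 derived.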

Plutella xylostella [12] = assay: Contact toxicity in fourth-instar Plutella xylostella (diamondback moth) larva assessed as mortality measured after 72 hr by insect-dip method
In short: (§3)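 Fourth-instar larvae immersed for 5 min in acetone solutions diluted with water, five concentrations. Larvae then held at 25 ± 1 °C under standard rearing. Usually 30 insects per dose, each treatment in triplicate, water-only control. Mortality read at 48 and 72 h and LC50 derived.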

Ostrinia nubilalis = assay: Stomach toxicity in Ostrinia nubilalis (European corn borer) in compound treated corn leaves assessed as mortality measured after 4 days by leaf-dip method; details: for LC50: Ostrinia nubilalis, 96 h
In short: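 Corn leaf disks (about 5 cm) dipped 3–5 s in test solution, air-dried, and placed singly in 7 cm glass vessels. Each disk given 10 third-instar larvae. Acetone-treated leaves as control, four replicates. Percentage mortality at 4 days; LC50 and LC95 derived.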

Spodoptera exigua [13] = assay: Stomach toxicity in Spodoptera exigua in compound treated cabbage leaves assessed as mortality measured after 3 days by leaf-dip method; details: 72 h
In short: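 Cabbage leaf disks (5 cm × 3 cm) dipped 3 s in test solution, air-dried, and placed singly in 80 cm³ boxes. Each disk given five third-instar larvae. Water- and acetone-treated leaves as controls, each treatment three times. Percentage mortality read at 3 days.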

Spodoptera exigua [14] = assay: Contact toxicity in fourth-instar Spodoptera exigua assessed as mortality by topical application measured after 48 hr; details: read-out: LD50 (the source's name); in short: as §2
Plutella xylostella [15] = assay: Contact toxicity in fourth-instar Plutella xylostella (diamondback moth) larva assessed as mortality measured after 48 hr by insect-dip method; in short: as §3
Helicoverpa armigera [16] = assay: Stomach toxicity in Helicoverpa armigera in compound treated corn leaves assessed as mortality at 1000 mg/L measured after 4 days by leaf-dip method
In short: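 Corn leaves dipped in acetone solution at 1000 mg L⁻¹ and air-dried. Each treated disk placed singly in a 24-hole box and given 10 third-instar larvae. Percentage mortality scored after 4 days.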

Helicoverpa armigera [17] = assay: Contact toxicity in Helicoverpa armigera assessed as mortality at 1000 mg/L by topical application measured after 4 days […]
In short: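 Third-instar larvae; compounds in acetone at 1000 mg L⁻¹, 0.5 μL applied to the thoracic tergite by microapplicator. Larvae then returned to standard rearing conditions. Percentage mortality scored 4 days after treatment.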

Compound | mortality at 2.5 mg/kg (Mythimna separata [1]) | mortality at 5 mg/kg (Mythimna separata [2]) | mortality at 1 mg/kg (Culicidae [3]) | mortality at 0.5 mg/kg (Culicidae [4]) | mortality at 25 mg/kg (Mythimna separata [5]) | mortality at 100 mg/kg (Mythimna separata [6]) | mortality at 10 mg/kg (Mythimna separata [7]) | mortality at 200 mg/kg (Mythimna separata [8]) | mortality at 2 mg/kg (Culicidae [9]) | mortality at 50 mg/kg (Mythimna separata [10]) | LC50 (Spodoptera exigua [11]) | LC50 (Plutella xylostella [12]) | LC95 (Ostrinia nubilalis) | LC50 (Ostrinia nubilalis) | LC50 (Spodoptera exigua [13]) | LC50 (Spodoptera exigua [14]) | LC50 (Plutella xylostella [15]) | Activity (Helicoverpa armigera [16]) | Activity (Helicoverpa armigera [17])
Cc1c(C(=O)NN(C(=O)c2cc(Cl)cc(Cl)c2)C(C)(C)C)ccc2c1CC(C)O2 (stereo not given) | 0% | 10% | 50% | 0% | 90% | 100% | 90% | 100% | 80% | 100% |  |  |  |  |  |  |  |  | 
Cc1cc(C)cc(C(=O)N(NC(=O)c2ccc3c(c2C)CC(C)O3)C(C)(C)C)c1 (stereo not given) | 20% | 80% | 10% | 10% | 100% | 100% | 95% | 100% | 80% | 100% | 52.8 µg/mL (≈ 134 µM) | 81.4 µg/mL (≈ 206 µM) | 271.89 µg/mL (≈ 689 µM) | 40.5 µg/mL (≈ 103 µM) | 12.7 µg/mL (≈ 32.2 µM) | 190 µg/mL (≈ 482 µM) | 124 µg/mL (≈ 314 µM) | 70% | 50%
Cc1c(C(=O)NN(C(=O)c2ccccc2[N+](=O)[O-])C(C)(C)C)ccc2c1CC(C)O2 (stereo not given) |  |  | 20% | 0% | 20% | 100% | 0% | 100% | 30% | 60% |  |  |  |  |  |  |  |  | 
Cc1c(C(=O)NN(C(=O)c2ccccc2Cl)C(C)(C)C)ccc2c1CC(C)O2 (stereo not given) |  |  | 20% | 10% | 40% | 100% | 0% | 100% | 30% | 100% |  |  |  |  |  |  |  |  | 
Cc1cc(C)cc(C(=O)N(NC(=O)c2ccc3c(c2C)OC(C)C3)C(C)(C)C)c1 (stereo not given) [FUXIAN] | 95% | 100% | 100% | 50% | 100% | 100% | 100% | 100% | 100% | 100% | 12.6 µg/mL (≈ 31.9 µM) | 304 µg/mL (≈ 772 µM) | 147.78 µg/mL (≈ 375 µM) | 25.6 µg/mL (≈ 64.8 µM) | 5 µg/mL (≈ 12.7 µM) | 59.6 µg/mL (≈ 151 µM) | 372 µg/mL (≈ 943 µM) | 60% | 60%
Cc1cc(C)cc(C(=O)N(NC(=O)c2ccc3c(c2Cl)CCCO3)C(C)(C)C)c1 [N'-TERT-BUTYL-N'-(3,5-DIMETHYLBENZOYL)-N-5-CHLORO-6-CHROMANECARBOHYDRAZIDE] |  |  |  |  |  |  |  |  |  |  | 11.7 µg/mL (≈ 28.2 µM) | 70.8 µg/mL (≈ 171 µM) | 405.65 µg/mL (≈ 978 µM) | 55.6 µg/mL (≈ 134 µM) | 5.5 µg/mL (≈ 13.3 µM) | 17.3 µg/mL (≈ 41.7 µM) | 113 µg/mL (≈ 273 µM) | 80% | 40%
Cc1cc(C)cc(C(=O)N(NC(=O)c2ccc3c(c2C)CCCO3)C(C)(C)C)c1 [CHROMAFENOZIDE] | 80% | 100% | 80% | 10% | 100% | 100% | 100% | 100% | 100% | 100% | 14.9 µg/mL (≈ 37.8 µM) | 123 µg/mL (≈ 312 µM) | 139.25 µg/mL (≈ 353 µM) | 18.6 µg/mL (≈ 47.2 µM) | 6.3 µg/mL (≈ 16 µM) | 29.8 µg/mL (≈ 75.5 µM) | 236 µg/mL (≈ 598 µM) | 65% | 60%
Cc1cccc(C(=O)N(NC(=O)c2ccc3c(c2C)CC(C)O3)C(C)(C)C)c1 (stereo not given) | 0% | 15% | 0% |  | 100% | 100% | 100% | 100% | 0% | 100% |  |  |  |  |  |  |  |  | 
Cc1c(C(=O)NN(C(=O)c2cccc(Cl)c2)C(C)(C)C)ccc2c1CC(C)O2 (stereo not given) |  | 0% | 20% | 10% | 30% | 100% | 10% | 100% | 60% | 80% |  |  |  |  |  |  |  |  | 
